Measurements published in paper PMC4860949 (Bioorganic & medicinal chemistry, 2016).
“And” between values parts separate entries of the source, which are not always exact repeats. Identical values can stand only once. “Also recorded” adds a separate entry of the source.

What was measured:
[1] = system: Dd2 drug-resistant strain of P. falciparum; assay: Antimalarial bioassay: 72 h in vitro parasite growth assay, SYBR Green I; format: cell-based, Plasmodium falciparum; conditions: for Antiplasmodial activity (in words): Dd2 drug-resistant strain of P. falciparum; for Concentration at which compound was inactive in antimalarial assay: Dd2 strain, inactive at this (highest tested) dose
How it was run: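 Ring-stage Dd2 cultures (1% hematocrit, 1% parasitaemia) were grown for 72 h with increasing test compound concentrations at 37 °C in a humidified chamber under low oxygen (5.06% CO2, 4.99% O2, 89.95% N2). Viability was measured by SYBR Green I DNA quantitation. IC50 came from nonlinear regression as the mean of three independent determinations in duplicate, ± S.E.M. Artemisinin served as positive control.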

[2] = system: 3D7 strain of P. falciparum; conditions: chloroquine-sensitive strain; cited from earlier work
[3] = system: HEK293 (Human Embryonic Kidney) cells; assay: In vitro cytotoxicity against HEK293 cells; format: cell-based; conditions: 24 h

| SMILES | Antiplasmodial activity (in words) ([1]; listed as Betulinic acid (3)) | Inhibition of 3D7 strain of P. falciparum (in words) [2] | Antiplasmodial activity (in words) [1] | Concentration at which compound was inactive in antimalarial assay [1] | Concentration up to which no inhibition/toxicity to HEK cells was detected [3] |
| --- | --- | --- | --- | --- | --- |
| C=C(C)[C@@H]1CC[C@]2(C(=O)O)CC[C@]3(C)[C@H](CC[C@@H]4[C@@]5(C)CC[C@H](O)C(C)(C)[C@@H]5CC[C@]43C)[C@@H]12 [Compound 3, betulinic acid] | moderate inhibitory effect | inhibit | – | – | – |
| CCCCCC(=O)c1c(O)cc(O)cc1O [Compound 6, 1-(2,4,6-trihydroxyphenyl)-1-hexanone] | – | – | inactive | 90 µM and 80 µM | – |
| C[C@H]1[C@H](C)CC[C@]2(C(=O)O)CC[C@]3(C)C(=CC[C@@H]4[C@@]5(C)CC[C@H](O)C(C)(C)[C@@H]5CC[C@]43C)[C@H]12 [Compound 5, ursolic acid] | – | – | inactive | 40 µM | – |
| CC(C)=CCCC1=CCC2(C(=O)C(C)(C)C(=O)C(C)(C)C2=O)C(CC(C)C)C1 (racemic) [Compound 2, (±)-2,2,4,4-tetramethyl-11-isobutyl-9-(4-methyl-3-penten-1-yl)-spiro[5.5]undec-8-ene-1,3,5-trione] | – | – | moderate antiplasmodial activity | – | 100 µM |
| CCCCCC(=O)c1c(O)cc(O)c2c1OC1=C(C(=O)C(C)(C)C(=O)C1(C)C)C2CC(C)C (racemic) [Compound 1, (±)-4,9-dihydro-6,8-dihydroxy-2,2,4,4-tetramethyl-5-hexanoyl-9-isobutyl-1H-xanthene-1,3(2H)-dione] | – | – | strong antiplasmodial activity; also recorded: strong antimalarial activity | – | 3.125 µM |
